Laboratory results as given in ChEMBL document CHEMBL1125330, “N-substituted pyrazino[2,3-c][1,2,6]thiadiazine 2,2-dioxides. A new class of diuretics” (J Med Chem, 1992).

Key:
[1] = test system: Rattus norvegicus; test: Mean Chlorine excretion in rats when compound administered at 10 mg/kg po and vehicle dosed at 37.13 umol/kg; assay type: ADME, organism-based; design: dose 10 mg/kg, route oral; settings: in vivo
How it was run: (§1)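 Male Sprague-Dawley rats (HC/CFY, 175-200 g), no food or water for 18 h before and during the test. Single gavage dose (2.5-160 mg/kg; vehicle 1% carboxymethyl cellulose/0.1% Tween 80, 0.5 mL/100 g bw), then distilled water 2.5 mL/100 g bw po. Individual metabolic cages, 6 h urine. K+ by flame photometry, Cl- colorimetric, as mequiv/6 h/kg bw; unpaired Student t-test vs control.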

[2] = test system: Rattus norvegicus; test: Mean Chlorine excretion in rats when compound administered at 0 mg/kg po and vehicle dosed at 0 umol/kg; assay type: ADME, organism-based; design: dose 0 mg/kg, route oral; settings: in vivo
[3] = test system: Rattus norvegicus; test: Mean potassium excretion in rats when compound administered at 20 mg/kg po and vehicle dosed at 74.26 umol/kg; assay type: ADME, organism-based; design: dose 20 mg/kg, route oral; settings: in vivo; how it was run: as §1
[4] = test system: Rattus norvegicus; test: Mean potassium excretion in rats when compound administered at 5 mg/kg po and vehicle dosed at 18.56 umol/kg; assay type: ADME, organism-based; design: dose 5 mg/kg, route oral; settings: in vivo
How it was run: (§2)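 Male Sprague-Dawley rats (HC/CFY, 175-200 g) fasted and water-deprived 18 h before and during the test. Dosed by gavage at 2.5-160 mg/kg in 1% carboxymethyl cellulose/0.1% Tween 80, 0.5 mL/100 g bw. Immediately hydrated with water (2.5 mL/100 g bw, po). Urine collected 6 h in metabolic cages; Na+ and K+ by flame photometry; mean mequiv/6 h/kg bw; nonpaired Student t-test.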

[5] = test system: Rattus norvegicus; test: Mean potassium excretion in rats when compound administered at 80 mg/kg po and vehicle dosed at 297.03 umol/kg; assay type: ADME, organism-based; design: dose 80 mg/kg, route oral; settings: in vivo; how it was run: as §2
[6] = test system: Rattus norvegicus; test: Urinary sodium 2 hr after the compound was administered 100 mg/kg po in rat; assay type: ADME, organism-based, Urine; design: dose 100 mg/kg, route oral; settings: in vivo
How it was run: (§3)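 Onset and duration study in fasted, water-loaded male Sprague-Dawley rats housed two per metabolic cage, six pairs per group. Single oral dose given, then water 2.5 mL/100 g po. Urine volume and sodium (flame photometry) measured over 0-1, 1-2, 2-3, 3-4 and 4-6 h intervals. Mean values compared with vehicle by Student t-test.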

[7] = test system: Rattus norvegicus; test: Urinary sodium 3h after the compound was administered 100 mg/kg po in rat; assay type: ADME, organism-based, Urine; design: dose 100 mg/kg, route oral; settings: in vivo; how it was run: as §3
[8] = test system: Rattus norvegicus; test: Urinary sodium 4 hr after the compound was administered 100 mg/kg po in rat; assay type: ADME, organism-based, Urine; design: dose 100 mg/kg, route oral; settings: in vivo; how it was run: as §3
[9] = test system: Rattus norvegicus; test: Urinary sodium 6 hr after the compound was administered 100 mg/kg po in rat; assay type: ADME, organism-based, Urine; design: dose 100 mg/kg, route oral; settings: in vivo; how it was run: as §3
[10] = test system: Rattus norvegicus; test: Mean sodium excretion in rats when compound administered at 0 mg/kg po and vehicle dosed at 0 umol/kg; assay type: ADME, organism-based; design: dose 0 mg/kg, route oral; settings: in vivo; how it was run: as §2
[11] = test system: Rattus norvegicus; test: Mean sodium excretion in rats when compound administered at 160 mg/kg po and vehicle dosed at 594.07 umol/kg; assay type: ADME, organism-based; design: dose 160 mg/kg, route oral; settings: in vivo; how it was run: as §2
[12] = test system: Rattus norvegicus; test: Mean sodium excretion in rats when compound administered at 2.5 mg/kg po and vehicle dosed at 9.28 umol/kg; assay type: ADME, organism-based; design: dose 2.5 mg/kg, route oral; settings: in vivo; how it was run: as §2
[13] = test system: Rattus norvegicus; test: Mean sodium excretion in rats when compound administered at 20 mg/kg po and vehicle dosed at 74.26 umol/kg; assay type: ADME, organism-based; design: dose 20 mg/kg, route oral; settings: in vivo; how it was run: as §2
[14] = test system: Rattus norvegicus; test: Mean sodium excretion in rats when compound administered at 40 mg/kg po and vehicle dosed at 148.52 umol/kg; assay type: ADME, organism-based; design: dose 40 mg/kg, route oral; settings: in vivo; how it was run: as §2
[15] = test system: Rattus norvegicus; test: Mean sodium excretion in rats when compound administered at 5 mg/kg po and vehicle dosed at 18.56 umol/kg; assay type: ADME, organism-based; design: dose 5 mg/kg, route oral; settings: in vivo; how it was run: as §2
[16] = test system: Rattus norvegicus; test: Urinary sodium 1 hr after the compound was administered 100 mg/kg po in rat; assay type: ADME, organism-based, Urine; design: dose 100 mg/kg, route oral; settings: in vivo; how it was run: as §3
[17] = test system: Rattus norvegicus; test: Mean potassium excretion in rats when compound administered at 2.5 mg/kg po and vehicle dosed at 9.28 umol/kg; assay type: ADME, organism-based; design: dose 2.5 mg/kg, route oral; settings: in vivo; how it was run: as §1
[18] = test system: Rattus norvegicus; test: Volume of urine 3h after the compound was administered 100 mg/kg po in rat; assay type: ADME, organism-based; design: dose 100 mg/kg, route oral; settings: in vivo
How it was run: (§4)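 Onset/duration protocol: male Sprague-Dawley rats (HC/CFY, 175-200 g), food and water withdrawn for 18 h before and during the test. Single gavage dose in 1% carboxymethyl cellulose/0.1% Tween 80 (0.5 mL/100 g bw), then distilled water load (2.5 mL/100 g bw po). Two rats per metabolic cage, six pairs per group. Urine collected at 0-1, 1-2, 2-3, 3-4 and 4-6 h; Na+ by flame photometry. Vehicle controls; nonpaired Student t-test.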

[19] = test system: Rattus norvegicus; test: Volume of urine 4 hr after the compound was administered 100 mg/kg po in rat; assay type: ADME, organism-based; design: dose 100 mg/kg, route oral; settings: in vivo; how it was run: as §4
[20] = test system: Rattus norvegicus; test: Volume of urine 6 hr after the compound was administered 100 mg/kg po in rat; assay type: ADME, organism-based; design: dose 100 mg/kg, route oral; settings: in vivo; how it was run: as §4
[21] = test system: Rattus norvegicus; test: Mean Chlorine excretion in rats when compound administered at 2.5 mg/kg po and vehicle dosed at 9.28 umol/kg; assay type: ADME, organism-based; design: dose 2.5 mg/kg, route oral; settings: in vivo; how it was run: as §1
[22] = test system: Rattus norvegicus; test: Mean Chlorine excretion in rats when compound administered at 20 mg/kg po and vehicle dosed at 74.26 umol/kg; assay type: ADME, organism-based; design: dose 20 mg/kg, route oral; settings: in vivo; how it was run: as §1
[23] = test system: Rattus norvegicus; test: Mean Chlorine excretion in rats when compound administered at 40 mg/kg po and vehicle dosed at 148.52 umol/kg; assay type: ADME, organism-based; design: dose 40 mg/kg, route oral; settings: in vivo; how it was run: as §1
[24] = test system: Rattus norvegicus; test: Mean urinary output in rats when compound administered at 0 mg/kg po and vehicle dosed at 0 umol/kg; assay type: ADME, organism-based, Urine; design: dose 0 mg/kg, route oral; settings: in vivo
How it was run: (§5)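 Water-loaded male Sprague-Dawley rats (HC/CFY, 175-200 g) fasted and without water for 18 h. Oral gavage of 2.5-160 mg/kg in 1% CMC with 0.1% Tween 80, then distilled water 2.5 mL/100 g po. Urine collected 6 h in metabolic cages, mean output in mL/6 h/kg bw. Unpaired Student t-test against vehicle; dose-response by linear regression.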

[25] = test system: Rattus norvegicus; test: Mean urinary output in rats when compound administered at 160 mg/kg po and vehicle dosed at 594.07 umol/kg; assay type: ADME, organism-based, Urine; design: dose 160 mg/kg, route oral; settings: in vivo; how it was run: as §5
[26] = test system: Rattus norvegicus; test: Mean urinary output in rats when compound administered at 2.5 mg/kg po and vehicle dosed at 9.28 umol/kg; assay type: ADME, organism-based, Urine; design: dose 2.5 mg/kg, route oral; settings: in vivo; how it was run: as §5
[27] = test system: Rattus norvegicus; test: Mean urinary output in rats when compound administered at 20 mg/kg po and vehicle dosed at 74.26 umol/kg; assay type: ADME, organism-based, Urine; design: dose 20 mg/kg, route oral; settings: in vivo; how it was run: as §5
[28] = test system: Rattus norvegicus; test: Mean urinary output in rats when compound administered at 5 mg/kg po and vehicle dosed at 18.56 umol/kg; assay type: ADME, organism-based, Urine; design: dose 5 mg/kg, route oral; settings: in vivo; how it was run: as §5
[29] = test system: Rattus norvegicus; test: Mean urinary output in rats when compound administered at 80 mg/kg po and vehicle dosed at 297.03 umol/kg; assay type: ADME, organism-based, Urine; design: dose 80 mg/kg, route oral; settings: in vivo; how it was run: as §5
[30] = species on record: Rattus norvegicus; test: Dose required to produce increase in 50 % in urine production vs control groups; assay type: functional; settings: Rattus norvegicus, Urine
How it was run: (§6)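 Male Sprague-Dawley rats (HC/CFY, 175-200 g), fasted and water-deprived 18 h before and during the test. Compound dosed by gavage in 1% carboxymethyl cellulose/0.1% Tween 80, then water load 2.5 mL/100 g bw po. Urine collected 6 h in metabolic cages; Na+ by flame photometry. Effective doses vs vehicle controls derived by linear regression of dose-response data.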

[31] = species on record: Rattus norvegicus; test: Dose required to produce increase in 200 % in urine production vs control groups; assay type: functional; how it was run: as §6
[32] = test system: Rattus norvegicus; test: Post dosing time interval of maximum activity; assay type: functional
How it was run: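 Interval of peak activity taken from timed urine collections (0-1, 1-2, 2-3, 3-4, 4-6 h) after a single oral dose in water-loaded fasted rats, […]. Urine volume and Na+ excretion followed over time.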

[33] = Ratio of Na+ to K+ excretion at dose; assay type: ADME
How it was run: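 Water-loaded fasted male Sprague-Dawley rats dosed orally in CMC/Tween 80 vehicle and hydrated with water 2.5 mL/100 g. Na+ and K+ in urine pooled over 6 h measured by flame photometry. Na+/K+ excretion ratio computed for each dose; Student t-test against control.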

[34] = test system: Rattus norvegicus; test: Mean potassium excretion in rats when compound administered at 10 mg/kg po and vehicle dosed at 37.13 umol/kg; assay type: ADME, organism-based; design: dose 10 mg/kg, route oral; settings: in vivo; how it was run: as §1

With `CCc1nc2c(nc1C)C(N)=NS(=O)(=O)N2CC` the Cl- [1] was 2.67 m equiv 6hr-1 kg-1 (body weight)-1, the Cl- [2] was 1.02 m equiv 6hr-1 kg-1 (body weight)-1 and the K [3] was 0.63 m equiv 6hr-1 kg-1 (body weight)-1. For the same molecule, the K [4] was 0.52 m equiv 6hr-1 kg-1 (body weight)-1, the K [5] was 2.06 m equiv 6hr-1 kg-1 (body weight)-1 and the “Urinary Na+” value [6] was 0.67 m equiv. The “Urinary Na+” value [7] was 0.56 m equiv, the “Urinary Na+” value [8] was 0.27 m equiv and the “Urinary Na+” value [9] was 0.16 m equiv. For the same molecule, the Na [10] was 0.43 m equiv 6hr-1 kg-1 (body weight)-1, the Na [11] was 6.14 m equiv 6hr-1 kg-1 (body weight)-1 and the Na [12] was 0.45 m equiv 6hr-1 kg-1 (body weight)-1. The Na [13] was 1.7 m equiv 6hr-1 kg-1 (body weight)-1, the Na [14] was 3.63 m equiv 6hr-1 kg-1 (body weight)-1 and the Na [15] was 0.8 m equiv 6hr-1 kg-1 (body weight)-1. The “Urinary Na+” value [16] was 0.15 m equiv, the K [17] was 0.46 m equiv 6hr-1 kg-1 (body weight)-1 and the Urine volume [18] was 5.52 mL. The Urine volume [19] was 2.71 mL, the Urine volume [20] was 1.99 mL and the Cl- [21] was 1.21 m equiv 6hr-1 kg-1 (body weight)-1. For the same molecule, the Cl- [22] was 3.99 m equiv 6hr-1 kg-1 (body weight)-1, the Cl- [23] was 6.37 m equiv 6hr-1 kg-1 (body weight)-1 and the V [24] was 21.96 ml 6hr-1 (kg of body weight)-1. For the same molecule, the V [25] was 74.26 ml 6hr-1 (kg of body weight)-1, the V [26] was 20.52 ml 6hr-1 (kg of body weight)-1 and the V [27] was 42.25 ml 6hr-1 (kg of body weight)-1. For the same molecule, the V [28] was 25.06 ml 6hr-1 (kg of body weight)-1, the V [29] was 62.99 ml 6hr-1 (kg of body weight)-1 and the ED50 [30] was 9.17 mg/kg. For the same molecule, the ED200 [31] was 87.61 mg/kg, the Time [32] was 2 h and the Ratio [33] was 2.43 [middle of 8 runs]. For the same molecule, the K [34] was 0.72 m equiv 6hr-1 kg-1 (body weight)-1.
